In ChEMBL document CHEMBL1121641, “Synthesis and anticonvulsant activity of N-(benzoylalkyl)imidazoles and N-(omega-phenyl-omega-hydroxyalkyl)imidazoles” (J Med Chem, 1981):

Experiments:
Mus musculus [1] = assay: Anticonvulsant activity by the maximal electroshock test in mice by intraperitoneal administration; type: functional; conditions: ip
In short: (§1)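 Mice, groups of 10; compounds given ip or po as aqueous solutions or suspensions in 10% aqueous acacia gum. Maximal seizures elicited 30-60 min after dosing by 60-Hz alternating current, 25 mA for 0.2 s via corneal electrodes. Absence of tonic-extensor seizure scored as protection. ED50 by Litchfield-Wilcoxon with 95% confidence limits, or estimated graphically.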

Mus musculus [2] = assay: Anticonvulsant activity was evaluated by the maximal electroshock test in mice, administered orally; type: functional; conditions: po; in short: as §1
[3] = Lethal dose in mice determined after intraperitoneal administration.; type: toxicity, organism-based; conditions: mouse, in vivo, ip
In short: (§2)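 Mice dosed ip or po with aqueous solution or suspension in 10% aqueous acacia gum, 10 animals per dose. Mortality recorded over 7 days, with behavioural symptoms observed by the Irwin scheme. LD50 derived from dose–mortality data.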

[4] = Ionization constant was determined by potentiometric titration at 22 degree C; type: physicochemical
In short: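 Methanolic-aqueous 10⁻³ M solutions of the hydrochloride salts titrated with 0.02 M KOH. Glass-calomel electrode system read on an expanded pH scale. pKa' obtained by the Albert-Serjeant procedure.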

[5] = Partition coefficient (logP); type: physicochemical; conditions: octanol/water
In short: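 Octanol partitioning at room temperature (20 ± 5 °C) with gentle shaking for 6 h, then centrifugation for 15 min at 2000 rpm. Octanol phase quantified by gas chromatography. Amount in the second phase taken as total sample minus the octanol amount.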

[6] = Lethal dose determined in mice after oral administration; type: toxicity, organism-based; conditions: mouse, in vivo; in short: as §2

| Structure (SMILES) | ED50 (Mus musculus [1]) [mg/kg] | ED50 (Mus musculus [2]) [mg/kg] | LD50 [3] [mg/kg] | pKa [4] | logP [5] | LD50 [6] [mg/kg] |
| --- | --- | --- | --- | --- | --- | --- |
| OC(Cn1ccnc1)c1ccc(Cl)cc1Cl (centres undefined) | 39.7 | 39.7 | 300 | – | – | – |
| O=C(Cn1ccnc1)c1ccc(Oc2ccccc2)cc1 | > 20 | > 20 | 100 | – | – | – |
| OC(Cn1ccnc1)c1ccc(Cl)cc1 (centres undefined) | 31 | > 54 | 270 | – | – | – |
| O=C(Cn1ccnc1)c1ccc(Cl)cc1 | > 48 | > 48 | 240 | – | – | – |
| O=C(Cn1ccnc1)c1ccc(CCc2ccccc2)cc1 | 12.7 | 36.9 | – | – | – | – |
| O=C(Cn1ccnc1)c1ccccc1Cl | – | – | 360 | – | – | – |
| CC(C(=O)c1ccc(CCc2ccccc2)cc1)n1ccnc1 (centres undefined) | > 23 | > 23 | 115 | – | – | – |
| O=C(Cn1ccnc1)c1ccccc1 | > 72 | – | 360 | 6.32 | 1.03 | – |
| Nc1ccc(C(=O)Cn2ccnc2)cc1 | > 72 | > 72 | 360 | – | – | – |
| CC(=O)Nc1ccc(C(=O)Cn2ccnc2)cc1 | > 200 | > 200 | 1000 | – | – | – |
| O=C(Cn1ccnc1)c1ccc([N+](=O)[O-])cc1 | > 72 | > 72 | 360 | – | – | – |
| CC(C)(C)c1ccc(C(=O)Cn2ccnc2)cc1 | > 20 | > 20 | 100 | – | – | – |
| CC(Cn1ccnc1)C(=O)c1ccc(-c2ccccc2)cc1 (centres undefined) | 19.5 | > 26 | 130 | – | – | – |
| O=C(CCn1ccnc1)c1ccc(-c2ccccc2)cc1 | 35.1 | 40.5 | – | – | – | 1150 |
| O=C(Cn1ccnc1)c1cccc(-c2ccccc2)c1 | 11.2 | 21 | 210 | – | – | 750 |
| O=C(Cn1ccnc1)c1ccc(C2CCCCC2)cc1 | 62.2 | 89.9 | > 3000 | – | – | 2100 |
| O=C(Cn1ccnc1)c1ccc(O)cc1 | > 150 | > 150 | 750 | – | – | – |
| CC(C)(C(=O)c1ccc(CCc2ccccc2)cc1)n1ccnc1 | 29.5 | > 36 | 180 | – | – | – |
| CCC(C)c1ccc(C(=O)Cn2ccnc2)cc1 (centres undefined) | > 23 | > 23 | 115 | – | – | – |
| COc1ccc(C(=O)Cn2ccnc2)cc1 | > 54 | – | 270 | – | – | – |
| O=C(CCn1ccnc1)c1ccc(CCc2ccccc2)cc1 | 28.6 | 112 | > 3000 | – | – | 2100 |
| O=C(Cn1ccnc1)c1ccc(O)c(O)c1 | > 200 | > 200 | 1000 | – | – | – |
| O=C(Cn1ccnc1)c1ccc(Cl)cc1Cl | > 84 | > 84 | 420 | – | – | – |
| CC(C(=O)c1ccc(-c2ccccc2)cc1)n1ccnc1 (centres undefined) | 13.4 | > 18 | 87.5 | – | – | – |
| CC(C)(C(=O)c1ccc(-c2ccccc2)cc1)n1ccnc1 | 38 | 42.9 | > 3000 | – | – | 1870 |
| O=C(Cn1ccnc1)c1ccccc1-c1ccccc1 | 13.5 | 17.1 | 115 | – | – | 360 |

| Structure (SMILES) | ED50 (Mus musculus [1]) [mg/kg] | ED50 (Mus musculus [2]) [mg/kg] | LD50 [3] [mg/kg] | pKa [4] | logP [5] | LD50 [6] [mg/kg] |
| --- | --- | --- | --- | --- | --- | --- |
| O=C(Cn1ccnc1)c1ccc(-c2ccccc2)cc1 | 61.3 | 78.3 | 1550 | – | – | 2400 |
| CS(=O)(=O)Nc1ccc(C(=O)Cn2ccnc2)cc1 | > 300 | > 300 | > 3000 | – | – | > 3000 |
| CC(C(O)c1ccc(CCc2ccccc2)cc1)n1ccnc1.Cl (centres undefined) | 15 | 36 | 180 | – | – | – |
| Cl.OC(Cn1ccnc1)c1ccc(CCc2ccccc2)cc1 (centres undefined) | 5.3 | 10.2 | 270 | – | – | 434 |
| Cl.OC(Cn1ccnc1)c1ccccc1 (centres undefined) | > 42 | – | 210 | 6.68 | 0.99 | – |
| Cl.O=[N+]([O-])c1ccc(C(O)Cn2ccnc2)cc1 (centres undefined) | 98 | 98 | 490 | – | – | – |
| CC(C)(C)c1ccc(C(O)Cn2ccnc2)cc1.Cl (centres undefined) | 42 | > 42 | 210 | – | – | – |
| COc1ccc(C(O)Cn2ccnc2)cc1.Cl (centres undefined) | > 72 | – | 360 | – | – | – |
| Cl.OC(Cn1ccnc1)c1ccc(C2CCCCC2)cc1 (centres undefined) | 53 | 59.6 | 490 | – | – | 2700 |
| Cl.Nc1ccc(C(O)Cn2ccnc2)cc1 (centres undefined) | > 175 | > 175 | 875 | – | – | – |
| CC(C)(C(O)c1ccc(-c2ccccc2)cc1)n1ccnc1.Cl (centres undefined) | 23.8 | 25.1 | 420 | – | – | 2400 |
| CC(C(O)c1ccc(-c2ccccc2)cc1)n1ccnc1.Cl (centres undefined) | 19.6 | 24.7 | 655 | – | – | 570 |
| Cl.OC(Cn1ccnc1)c1ccc(Oc2ccccc2)cc1 (centres undefined) | 31.1 | > 48 | 360 | – | – | – |
| Cl.Oc1ccc(C(O)Cn2ccnc2)cc1O (centres undefined) | > 230 | > 230 | 1150 | – | – | – |
| Cl.OC(CCn1ccnc1)c1ccc(CCc2ccccc2)cc1 (centres undefined) | 21 | 24.7 | 420 | – | – | 560 |
| Cl.OC(Cn1ccnc1)c1ccccc1-c1ccccc1 (centres undefined) | 18.8 | 24.5 | 155 | – | – | 300 |
| CCC(C)c1ccc(C(O)Cn2ccnc2)cc1.Cl (centres undefined) | 28.5 | 31.2 | 210 | – | – | – |
| Cl.OC(CCn1ccnc1)c1ccc(-c2ccccc2)cc1 (centres undefined) | 44 | 53.5 | 360 | – | – | – |
| CC(C)(C(O)c1ccc(CCc2ccccc2)cc1)n1ccnc1.Cl (centres undefined) | 22.4 | > 48 | 240 | – | – | – |
| CC(Cn1ccnc1)C(O)c1ccc(-c2ccccc2)cc1.Cl (centres undefined) | 25.7 | 32.3 | 210 | – | – | – |
| Cl.Oc1ccc(C(O)Cn2ccnc2)cc1 (centres undefined) | > 200 | > 200 | 1000 | – | – | – |
| Cl.OC(Cn1ccnc1)c1ccc(-c2ccccc2)cc1 (centres undefined) | 45 | 31 | 1150 | – | – | > 30000 |
| Cl.OC(Cn1ccnc1)c1cccc(-c2ccccc2)c1 (centres undefined) | 15.8 | 25 | 180 | – | – | – |
| CCC1(c2ccccc2)C(=O)NC(=O)NC1=O.Cl [PHENOBARBITAL HYDROCHLORIDE] | 22.5 | 17.6 | 235 | – | – | 237 |
| Cl.O=C1NC(=O)C(c2ccccc2)(c2ccccc2)N1 [PHENYTOIN CHLORIDE] | 8.5 | 9.7 | – | – | – | – |
